PG9 Ab binder: PG9 antibody binding by small molecule; inhibition, % at 6.7 µM; TR-FRET gp120-PG9 antibody binding; hit rate 0.43% among 360,000; in the data active means inhibition above about 8.5%
NR1D1 modulator: modulators of human Rev-erb alpha DNA binding | Rev-erbα–FITC-DNA binding, fluorescence polarization, 90 min | activity, % at 10 µM | hit rate 0.79% among 370,000;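 active means activity above about 14%, limit read from the data; passing the limit was not always enough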;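 further: 0% = DMSO wells with 35 nM protein and 100% = DMSO wells with 750 nM protein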
NR2E3 ag-1: activates human photoreceptor nuclear receptor NR2E3. AID 2300. hit rate 0.12% among 320,000. GST-NR2E3/biotin-RetCOR TR-FRET, 1536-well. Q9Y5X4. inhibition of corepressor binding, % at 4.78 µM;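 active means percent inhibition above the cutoff of mean plus 3 SD of all tested compounds, set per screening campaign, cut at about 20% in these data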;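 further: 0% = DMSO wells and 100% = biotin wells as full block of FRET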
Target sequence (Q9Y5X4 whole entry, looked up): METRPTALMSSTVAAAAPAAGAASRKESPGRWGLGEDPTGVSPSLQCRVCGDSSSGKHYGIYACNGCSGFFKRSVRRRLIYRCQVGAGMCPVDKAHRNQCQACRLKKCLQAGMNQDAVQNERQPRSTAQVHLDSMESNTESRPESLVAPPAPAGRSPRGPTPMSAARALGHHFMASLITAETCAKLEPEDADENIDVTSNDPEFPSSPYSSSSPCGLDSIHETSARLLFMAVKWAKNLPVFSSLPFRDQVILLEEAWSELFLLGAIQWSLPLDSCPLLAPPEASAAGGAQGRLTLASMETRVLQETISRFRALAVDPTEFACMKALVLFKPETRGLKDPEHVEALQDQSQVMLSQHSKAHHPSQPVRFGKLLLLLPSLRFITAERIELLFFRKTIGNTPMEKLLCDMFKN
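Format: 1536-well format; test system: GST-NR2E3 and biotin-RetCOR proteins; read-out basis: percent inhibition of TR-FRET ratio; timing: 5 h incubation at 4 °C; detection: time-resolved FRET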
NR2E3 ag-2: human photoreceptor-specific nuclear receptor agonism | Q9Y5X4 | hit rate 0.35% among 360,000 | CHO-S Gal4-NCOR/VP16-NR2E3 two-hybrid, luciferase | AID 602229 | inhibition of corepressor binding, % at 3.98 µM;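 active means inhibition above the mean of all tested compounds plus 3 SD, cut at about 70% in these data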;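 further: 0% = DMSO with NR2E3 transfected cells and 100% = cells lacking NR2E3 construct; higher means lower luciferase signal from less NR2E3 corepressor binding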
NR1D1 mod conf: confirmation of modulators of human Rev-erb alpha DNA binding. activation, % at 25 µM. shares compounds with NR1D1 modulator. Rev-erb alpha FITC-DNA binding, fluorescence polarization, 90 min. hit rate 61% among 3,000;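 active means activation at or above a set limit, or at least 3 SD above the negative control mean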;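 further: 0% = 35 nM protein with DMSO and 100% = 750 nM protein high control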
RORg DNA counter: counter-screen for Rev-erb alpha modulators: RORgamma DNA binding | shares compounds with NR1D1 modulator | purified RORgamma protein-FITC-DNA binding, fluorescence polarization | IC50, µM | hit rate 8% among 910;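 active means Compounds whose fitted half-maximal concentration for disrupting protein-DNA binding is below 10 micromolar; the record names Rev-erb in its text, so the target is in doubt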
The depositor's hits bear a star; i = inactive; x = no result given. In the library only some 1.5% were active in any assay of this set; here they are far more common.

SMILES	PG9 Ab binder	NR1D1 modulator	NR2E3 ag-1	NR2E3 ag-2	NR1D1 mod conf	others
O=S1(=O)c2c(cccc2N2CC[C@@H](O)C2)O[C@@H]2CCN1C2	x	12	x	x	x
O=C(CSc1nc(C2CC2)nc2sc3c(c12)CCCC3)NCc1ccco1	0	27*	1	-38	11
CC(=O)c1sc(NC(=O)COc2ccc(Cl)cc2C)nc1C	3	84*	2	-8	25*
Cn1cccc1C(=O)N1CCN(S(=O)(=O)c2cccs2)CC1	x	3	x	x	x
CC(=O)c1sc(NC(=O)COc2ccc(Cl)cc2Cl)nc1C	0	31*	4	-24	1
c1ccc(-c2nc(SCc3nc4ccccc4[nH]3)c3oc4ccccc4c3n2)cc1	-2	46*	x	-30	45*	RORg DNA counter=>40
CC#CC(=O)N[C@H]1CC[C@@]23CCCN2C(=O)CCC[C@H]3[C@H]1C	x	-1	x	x	x
CCn1c(C)c(C2=CCN(S(=O)(=O)c3ccccc3)CC2)c2ccccc21	1	28*	1	-16	26*
COc1ccc(CNC(=O)C2CCC(CNS(=O)(=O)c3cccc4nsnc34)CC2)cc1 (stereo not given)	1	72*	4	-26	52*	RORg DNA counter=>40
N#Cc1ccc(/C=C2\CC3(OC(=O)C4CCCCC4)CCCN2C3)cc1 (stereo not given)	x	1	x	x	x
O=C(CCc1ccccc1)NC(=S)Nc1ccc2c(c1)C(=O)OC2	8	31*	-6	-27	30*
CN(C)c1ccc(/C=C/c2nc3ccccc3c(=O)n2-c2ccc(C(=O)O)cc2)cc1	0	23*	-1	-29	24*
CSc1ccc(C(=O)C2CCCN(C(=O)CCn3cncn3)C2)cc1 (stereo not given)	-1	0	0	6	x
Cc1cccc(CSc2nc3c(cc2C#N)CCC3)c1	0	47*	0	-29	30*
O=C(Cn1c(=S)[nH]c2ccccc2c1=O)N1CCN(c2ccccc2)CC1	0	40*	4	4	24*
Cc1cc(C)n2nc(SCC(=O)c3ccccc3)nc2n1	-1	1	3	-13	x
Cc1coc(NC(=O)CSc2nc(-c3ccc(Cl)cc3)cc(C(F)(F)F)c2C#N)n1	0	78*	-2	-14	66*	RORg DNA counter=>40
CCc1cc2c(C)cc(C)cc2nc1SCC(=O)Nc1cc(C)on1	0	97*	3	-17	19*
COc1ccccc1NC(=S)OCCN1CCCC12CCC(c1ccccc1)CC2 (stereo not given)	x	-2	x	x	x
OC(c1ccc(Cl)c(Cl)c1)c1ncc(-c2ccc(Cl)cc2)[nH]1 (stereo not given)	1	3	x	43	x
COc1ccc(S(=O)(=O)Nc2ccc3c(c2)n(C)c(=O)n3C)cc1OC	-1	-3	2	-29	x
O=[N+]([O-])c1ccc(Nc2ccccc2O)c2nonc12	-17	32*	x	-10	20*
N#Cc1c(-c2cccs2)cc(-c2cccs2)[nH]c1=O	6	4	10	-14	x
OC[C@H]1O[C@H](O[C@]2(CCl)O[C@H](CCl)[C@@H](O)[C@@H]2O)[C@H](O)[C@@H](O)[C@H]1Cl	x	9	x	x	x
Cn1c(=O)c(Nc2ccc(O)cc2)c2c3c(cccc31)C(=O)c1ccccc1-2	-1	175*	1	21	157*	RORg DNA counter=>40
SMILES	PG9 Ab binder	NR1D1 modulator	NR2E3 ag-1	NR2E3 ag-2	NR1D1 mod conf	others
c1ccc(Sc2cnc3ccccc3n2)cc1	4	20*	3	-27	22*
COc1cc(C(=O)Nc2ccc(Oc3ncnc4sc(-c5ccccc5)cc34)cc2)cc(OC)c1OC	7	30*	0	-8	-9
C#CCNC(=O)C[C@H]1C[C@@]2(C(=O)OC)C(=C[C@H](COCc3ccccc3)O[C@@H]2C)N(CCCCCCCC)C1=O	x	5	x	x	x
COc1ccc(NC(=O)c2sc3ncn(CC(=O)N4CCN(c5ccccn5)CC4)c(=O)c3c2C)c(OC)c1	0	48*	1	7	13
C[C@H](CCC(=O)O)[C@H]1CCC2C3C(=O)CC4CC(=O)CC[C@]4(C)C3CC(=O)[C@@]21C (stereo not given in full)	x	6	x	x	x
CCn1c(=O)cc(SCC(=O)NCc2ccc(C)cc2)c2ccccc21	1	0	-1	-47	x
COc1ccc(S[C@]2(C(=O)N3CCN(C(C)=O)CC3)CC(=O)N(C(=O)Nc3ccc(C)c(Cl)c3)[C@@H]2c2ccc(OC)cc2)cc1	x	-4	x	x	x
COc1cc2nc(-c3ccccc3)nc(N3CCCC3)c2cc1OC	-3	42*	x	x	25*
O=C(c1cc(-c2ccccc2Cl)nc2ccc(Br)cc12)N1CCN(c2ccccn2)CC1	4	19*	6	-29	9
C[C@H]1[C@@H](OC(=O)NCc2ccc(C(F)(F)F)cc2)CC[C@@]23CCCN2C(=O)CCC[C@@H]13	x	-2	x	x	x
COc1ccc(C(=O)NCCN2C(=O)C3C4C=CC(C4)C3C2=O)cc1OC (stereo not given)	x	-6	x	x	x
CC(=O)OC12CCCN(C1)/C(=C/c1cccnc1)C2 (stereo not given)	x	1	x	x	x
CNC(=O)c1ccsc1NC(=O)c1sc2ccccc2c1Cl	-1	96*	-4	-41	72*	RORg DNA counter=>40
CCC(C)C1NC(=O)C(CCN)NC(=O)C(NC(=O)C(CCN)NC(=O)C(NC(=O)C(CCN)NC(=O)CCCCC(C)C)C(C)O)CCNC(=O)C(C(C)O)NC(=O)C(CCN)NC(=O)C(CCN)NC(=O)C(C(C)CC)NC1=O (stereo not given)	x	1	x	x	x
O=C(NC1CCCCN(Cc2ccc(OC(F)(F)F)cc2)C1=O)c1cccc(C(F)(F)F)c1 (stereo not given)	x	-4	x	x	x
COC(=O)c1ccc2nc(-c3ccccc3)c(Cc3ccccc3C(F)(F)F)n2c1	1	22*	x	-18	19*
COc1ccc(C(=O)CN2C(=O)NC3(CCCc4ccccc43)C2=O)c(OC)c1 (stereo not given)	2	23*	0	12	10
CC(C)(C)c1ccc(C(=O)OCC(=O)N2CCC(c3ccccc3)=N2)cc1	-2	14*	0	-16	-1
O=Cc1ccc([B-](F)(F)F)o1	1	6	x	x	x
NC(=S)N=Nc1c(O)n(CCCl)c2ccccc12	-4	10	4	2	x
COCCNC(=O)c1c(N)[nH]c(C(=O)c2ccc(Br)cc2)c1-c1ccc(Br)cc1	-1	6	x	x	x
Cc1ccc(C(=O)Nc2ccc(C(F)(F)F)n(C)c2=O)cc1	3	28*	3	-66	3
Cc1c(C#N)c2ncn(Cc3ccccn3)c(=O)c2n1-c1ccccc1	0	1	-1	11	x
COc1ccc(OC)c(NC(=O)c2sc3nc(Cc4ccccc4)cc(C(F)(F)F)c3c2N)c1	-1	82*	1	-12	29*
COc1ccc(Cl)cc1Nc1nc(C)nc2c1oc1ccccc12	0	15*	0	-21	23*
Cc1ccc(CN2CCCCC(NC(=O)c3ccccc3C)C2=O)cc1 (stereo not given)	x	-2	x	x	x
CC(=O)c1cccc(S(=O)(=O)Nc2ccc3nc(C)sc3c2)c1	1	-4	4	41	x
